Results of several laboratories.
Lines come from different studies, so protocols differ.
Cell line: HCT-15
Effect on: cell growth or viability

| Compound | method | tested at | time | quantity | value |
| --- | --- | --- | --- | --- | --- |
| [Se]=c1n(C23CC4CC(CC(C4)C2)C3)ccn1C12CC3CC(CC(C3)C1)C2 | MTT |  | 72 h | IC50 | 8300 nM |
| S=C([S][Au-][P+](CCCCCC[P+]([Au-][S]C(=S)n1cccn1)(c1ccccc1)c1ccccc1)(c1ccccc1)c1ccccc1)n1cccn1 |  |  |  | GI50 | 2880 nM |
| O=C(O)CCCc1ccccc1 | MTT |  | 72 h | IC50 | > 50000 nM |
| CC(C)c1cccc(C(C)C)c1-n1ccn(-c2c(C(C)C)cccc2C(C)C)c1=[Se] | MTT |  | 72 h | IC50 | 14800 nM |
| COc1cccc(Oc2ccccc2NC(=O)CNC(=O)c2cccc3ccccc23)c1 | SRB |  | 48 h | GI50 | 129 nM |
| Cc1cc(C)n(C(=S)[S][Au][PH](CCCCCC[PH]([Au][S]C(=S)n2nc(C)cc2C)(c2ccccc2)c2ccccc2)(c2ccccc2)c2ccccc2)n1 |  |  |  | GI50 | 1120 nM |
| CC(C)C[C@H](NC(=O)[C@H](Cc1ccccc1)NC(=O)c1cnccn1)B(O)O | ATP luminescence |  |  | IC50 | 9.6 nM |
| Cc1c(C)n(-c2c(C(C)C)cccc2C(C)C)c(=[Se])n1-c1c(C(C)C)cccc1C(C)C | MTT |  | 72 h | IC50 | 16200 nM |
| COc1cccc2c1C(=O)c1c(O)c3c(c(O)c1C2=O)C[C@@](O)(C(=O)CO)C[C@@H]3O[C@H]1C[C@H](N)[C@H](O)[C@H](C)O1 | MTT |  | 24 h | IC50 | 6600 nM |
| COc1ccc(C(=O)/C=C/c2ccc3c(c2)OCCO3)cc1S(N)(=O)=O | SRB | 10 µM |  | inhibition | 58% |
| COc1cc(Nc2nccc(-c3cnn4nc(OC)ccc34)n2)cc(C(F)(F)F)c1 | ATP luminescence |  |  | IC50 | 360 nM |
| CC(C)[C@H](N)c1nc2cc(-c3ccncc3F)sc2c(=O)[nH]1 | MTT |  |  | IC50 | 301 nM |
| COc1ccc(C(=O)/C=C/c2cccc(Cl)c2Cl)cc1S(N)(=O)=O | SRB |  | 48 h | GI50 | 1300 nM |
